In article PMC10795152 (ACS Omega, 2024) one finds IC50 data, which are given here for 1 compound.

Assay [1] concerns the target EGFR^L858R/T790M/C797S (Homo sapiens, UniProt P00533, C797S/L858R/T790M). The experiment in a line: In vitro enzymatic activity assay. In kind it is biochemical. The procedure, abridged: (§1)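 Reaction mix: 40 mM Tris pH 7.4, 10 mM MgCl2, 0.1 mg/mL BSA, 1 mM DTT, 10 μM ATP, 25 ng kinase and 0.2 mg/mL poly(Glu,Tyr) substrate. Test compound diluted in 10% DMSO before addition, giving 1% DMSO final. Residual ATP read by luminescence, with signal inverse to kinase activity. IC50 from nonlinear regression of normalized dose–response data.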

Assay [2] concerns the target EGFR^Del19/T790M/C797S (Homo sapiens, UniProt P00533, C797S/DEL746-750/T790M). The experiment in a line: In vitro enzymatic activity assay. In kind it is biochemical. The procedure, abridged: as §1

As for `Oc1ccccc1-c1nc(NCCN2CCNCC2)c2ccccc2n1` [4a, 2-(4-((2-(Piperazin-1-yl)ethyl)amino)quinazolin-2-yl)phenol], the figures for the IC50 in assay [1] and in assay [2] were 1220 ± 31 nM and 1430 ± 22 nM, respectively.
